Data: PubChem BioAssay
Inconclusive results are not listed. The source made the active and inactive calls.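 The calls were made as follows, unless noted: active = viability at or below 27.92% in each of two runs, the all-compound median minus 4 SD; inconclusive = no clear call, values can overlap the other calls; inactive = the rest.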

What was measured:
[1] = S. cerevisiae growth inhibition in permissive medium (OD615), pilot counter-assay for S. cerevisiae lifespan shortening project, permissive growth control (AID 705;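 active = growth inhibition above 25% in both replicates, a cutoff set 3 SD above the mean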); settings: OD615, 24 h, at 10 µM, stronger effect = higher value
Procedure, shortened: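 System: S. cerevisiae with engineered DeaD lifespan system. Medium: SC raffinose/galactose permissive medium. Doses: single compound dose of 10 µM, 0.25% DMSO final. Schedule: 24 h exposure, 30 °C. Measured by: OD615 turbidity read. Read-out: growth inhibition.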

[2] = S. cerevisiae growth inhibition in restrictive medium, OD615, pilot screen, restrictive growth control, yeast lifespan reduction project (AID 706;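 active = growth inhibition above a set limit, 3 SD over mean compound inhibition, in both replicates, cut at about 43% in these data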;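 also: modified DeaD lifespan yeast strain shifted to restrictive glucose medium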); settings: OD615, 48 h, at 10 µM, stronger effect = higher value
Procedure, shortened: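 Assay system – genetically modified Saccharomyces cerevisiae, DeaD replicative lifespan assay strain · Medium – CSMM-D glucose medium · Doses – 10 µM compound, 0.25% DMSO · Times – 4 h pre-incubation, 48 h exposure at 30 °C · Signal – optical density at 615 nm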

[3] = doxorubicin toxicity protection in MRP-1 cells – H69AR cells, CellTiter-Glo, duplicate, MRP-1 activator project, pilot screen (AID 807;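 active = viability increase at or above a cutoff of the median across tested compounds plus 3 SD, cut at about 8.5% in these data, passing the limit was not always enough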;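 also: compound pretreatment 18-22 h then 72 h combined with doxorubicin; 0% = doxorubicin alone and 100% = vehicle without doxorubicin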); settings: H69AR viability with doxorubicin, CellTiter-Glo luminescence; at 10 µM; stronger effect = higher value
[4] = viability of HCT116 without oncogenic beta-catenin – human colon tumor cells, pilot screen (AID 823;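 active = cell viability at or below a set limit in both duplicate runs, the limit being the all-compound median minus 4 SD, cut at about 23% in these data, passing the limit was not always enough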;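 also: 0% = wells killed by 20 µM Hyamine and 100% = untreated DMSO cell wells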); settings: HCT116 beta-catenin knockout viability, CellTiter-Glo, 60 h; at 10 µM; stronger effect = lower value
[5] = viability of PTEN-null HCT116 cells – cell-based, HCT116 clonal line, CellTiter-Glo, pilot screen (AID 824); settings: HCT116 PTEN-deleted viability, 60 h, at 10 µM, stronger effect = lower value;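 also: 0% = 20 µM Hyamine control and 100% = vehicle cell control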
[6] = RAM pathway blockade in budding yeast – dse1pr::URA3 reporter, 5-FOA selection, pilot screen (AID 869;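 active = inhibition over a set limit, the all-compound mean plus 3 SD, in both replicate runs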;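 also: 0% = DMSO wells with no growth and 100% = 10 µM 1-NA-PP1 with full growth; RAM network block rescues cells from 5-FOA so hits raise OD615 growth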); settings: S. cerevisiae dse1pr::URA3 5-FOA growth, OD615, 2 d; at 10 µM; stronger effect = higher value; strain carries analog-sensitive mutant Cbk1 kinase
[7] = RAM signaling pathway blockade in yeast – S. cerevisiae, Pdr1DBD-CYC8 efflux-inhibited sensitized strain, primary screen (AID 1298;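 active = RAM network inhibition above 8.4% in each of two replicates, 3 SD over the compound average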;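 also: 0% = DMSO untreated cells without growth and 100% = 10 µM 1-NA-PP1 full growth; higher means more yeast growth rescued from 5-FOA killing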); settings: S. cerevisiae cbk1-as DSE1-URA3 strain, 5-FOA growth OD615, 2 d; at 50 µM; stronger effect = higher value

CCOC(=O)c1oc2cc(O)ccc2c(=O)c1-c1ccccc1OC
inactive: growth inhibition [1] -11.6% | growth inhibition [2] -0.685% | viability increase [3] -1.98% | viability [4] 98.4% | viability [5] 92% | inhibition [6] -0.595% | RAM network inhibition [7] 5.56%

CCCc1cc(C(=O)NCC(C)C)no1
inactive: growth inhibition [1] -3.57% | growth inhibition [2] 13.8% | viability increase [3] 0.64% | viability [4] 109% | viability [5] 101% | inhibition [6] 1.85% | RAM network inhibition [7] 1.2%

COC(=O)c1cc(OC)c(OC)cc1NC(=O)C1CCCO1 (configuration not stated)
inactive: growth inhibition [1] -6.67% | growth inhibition [2] 1.77% | viability increase [3] -0.93% | viability [4] 105% | viability [5] 99.8% | inhibition [6] 0.545% | RAM network inhibition [7] 4.85%

Cc1noc(C(=O)Nc2c(C)nn(Cc3ccccc3)c2C)c1Cl
inactive: growth inhibition [1] -7.73% | growth inhibition [2] 7.98% | viability increase [3] 0.04% | viability [4] 93.1% | viability [5] 88.7% | inhibition [6] 2.25% | RAM network inhibition [7] 3.63%

COc1ccccc1C(=O)N1CCN(c2cccc(Cl)c2)CC1
active: viability [4] 15.4% | viability [5] 20%
inactive: growth inhibition [1] -9.06% | growth inhibition [2] -12.8% | viability increase [3] -4.63% | inhibition [6] 2.75% | RAM network inhibition [7] 2.22%

O=C(CC(c1ccccc1)c1ccccc1O)NCCN1CCOCC1 (configuration not stated)
inactive: growth inhibition [1] 0.155% | growth inhibition [2] -2.5% | viability increase [3] -2.74% | viability [4] 102% | viability [5] 95.6% | inhibition [6] 3.25% | RAM network inhibition [7] 2.36%

O=C(c1ccc(CS(=O)(=O)c2ccc(Br)cc2)o1)N1CCCCCC1
inactive: growth inhibition [1] -9.29% | growth inhibition [2] -18.8% | viability increase [3] -2.25% | viability [4] 87.9% | viability [5] 92.2% | inhibition [6] 0.185% | RAM network inhibition [7] 9.94%

COCCN1C(=O)c2ccccc2C(C(=O)N2CCN(c3ccccn3)CC2)C1c1ccc(F)cc1 (configuration not stated)
inactive: growth inhibition [1] 1.72% | growth inhibition [2] -22.7% | viability increase [3] -4.12% | viability [4] 92.2% | viability [5] 90.4% | inhibition [6] 0.335% | RAM network inhibition [7] 8.63%

COc1ccc(C(=O)Nc2ccccc2C(=O)NCCCn2ccnc2)cc1
inactive: growth inhibition [1] -1.82% | growth inhibition [2] -2.64% | viability increase [3] -0.82% | viability [4] 95.1% | viability [5] 92.9% | inhibition [6] 0.715% | RAM network inhibition [7] 2.86%

O/N=C1/CCCSc2ccccc21
inactive: growth inhibition [1] -7.19% | growth inhibition [2] -16.8% | viability increase [3] -1.24% | viability [4] 96.6% | viability [5] 97.9% | inhibition [6] 0.95% | RAM network inhibition [7] 2.18%

CC(C)C(NS(=O)(=O)c1ccc2c(c1)oc(=O)n2C)C(=O)N1CCN(c2ccccc2F)CC1 (configuration not stated)
inactive: growth inhibition [1] -11% | growth inhibition [2] -9.9% | viability increase [3] -4.04% | viability [4] 86.9% | viability [5] 83.1% | inhibition [6] 1.75% | RAM network inhibition [7] 4.04%

Cc1cccn2c(=O)c3cc(C#N)c(=NC(=O)c4ccccc4)n(Cc4ccco4)c3nc12
inactive: growth inhibition [1] -4.6% | growth inhibition [2] -12.7% | viability increase [3] -1.26% | viability [4] 72.7% | viability [5] 62.2% | inhibition [6] 1.75% | RAM network inhibition [7] 4.04%

COCc1cc(C)nc2sc(C(=O)N3CCN(c4ccccc4)CC3)c(N)c12
inactive: growth inhibition [1] -3.52% | growth inhibition [2] 2.86% | viability increase [3] -0.4% | viability [4] 89% | viability [5] 86.8% | inhibition [6] 1.76% | RAM network inhibition [7] 3.05%

COc1ccc(CNC(=O)CS(=O)Cc2nc(-c3ccccc3C)oc2C)cc1 (configuration not stated)
inactive: growth inhibition [1] -3.65% | growth inhibition [2] 10.4% | viability increase [3] -0.34% | viability [4] 96.7% | viability [5] 101% | inhibition [6] 0.275% | RAM network inhibition [7] 1.98%

CCCCn1ccc(=O)c2c(C(F)(F)F)nccc21
inactive: growth inhibition [1] -6.65% | growth inhibition [2] -11.4% | viability increase [3] -3.12% | viability [4] 87.8% | viability [5] 84.4% | inhibition [6] 1.19% | RAM network inhibition [7] -0.41%

CCN(CCN(C)C)C(=O)Cn1ncc2c1-c1cc(C)ccc1OC2
inactive: growth inhibition [1] -11% | growth inhibition [2] -0.185% | viability increase [3] -0.91% | viability [4] 94.8% | viability [5] 102% | inhibition [6] 2.43% | RAM network inhibition [7] 2.3%

Cc1cc(C)n(-c2nc3ccccc3nc2N2CCOCC2)n1
inactive: growth inhibition [1] -12.6% | growth inhibition [2] 7.74% | viability increase [3] -1.22% | viability [4] 98% | viability [5] 98.3% | inhibition [6] 2.33% | RAM network inhibition [7] 2.25%

CCCC(=O)OCCNC(=O)c1cc2ccccc2oc1=O
inactive: growth inhibition [1] -4.39% | growth inhibition [2] 2.19% | viability increase [3] -0.74% | viability [4] 102% | viability [5] 90.2% | inhibition [6] 0.64% | RAM network inhibition [7] 2.41%

CCOc1ccc(CC(=O)Nc2c(C(N)=O)oc3ccc(Br)cc23)cc1OCC
inactive: growth inhibition [1] -12% | growth inhibition [2] -15.8% | viability increase [3] -5.14% | viability [4] 61% | viability [5] 45% | inhibition [6] 2.49% | RAM network inhibition [7] 0.56%

N=c1sccn1CC(=O)Nc1ccccc1-c1ccccc1
inactive: growth inhibition [1] -5.55% | growth inhibition [2] -3.2% | viability increase [3] -2.08% | viability [4] 94.3% | viability [5] 95.8% | inhibition [6] 2.95% | RAM network inhibition [7] 3.6%

Cc1cccc(-n2ncc3c(Nc4ccc(F)cc4)ncnc32)c1
inactive: growth inhibition [1] -11.3% | growth inhibition [2] -5.18% | viability increase [3] 2.21% | viability [4] 106% | viability [5] 95.4% | inhibition [6] 3.18% | RAM network inhibition [7] 1.56%

CCCCC(CC)CNC(=O)c1[nH]c(C)c(C(C)=O)c1C (configuration not stated)
inactive: growth inhibition [1] 9.77% | growth inhibition [2] -2.26% | viability increase [3] -1.78% | viability [4] 41.7% | viability [5] 63.8% | inhibition [6] 1.91% | RAM network inhibition [7] 1.29%

O=C(c1cnccn1)N(c1ccccc1)C1(C(=O)NC2CCCCC2)CCCCC1
inactive: growth inhibition [1] -6.44% | growth inhibition [2] -1.08% | viability increase [3] -0.6% | viability [4] 96.9% | viability [5] 90.7% | inhibition [6] 1.06% | RAM network inhibition [7] 1.62%

CCOCCn1c(SCCc2ccccc2)nc2c1c(=O)[nH]c(=O)n2C
inactive: growth inhibition [1] -3.39% | growth inhibition [2] 10.7% | viability increase [3] -1.92% | viability [4] 98.8% | viability [5] 98.9% | inhibition [6] 1.69% | RAM network inhibition [7] 0.11%

C=CCc1cccc2cc(C(=O)N(C)C)c(=O)oc12
inactive: growth inhibition [1] -7.92% | growth inhibition [2] -6.08% | viability increase [3] -1.06% | viability [4] 105% | viability [5] 93.8% | inhibition [6] 1.53% | RAM network inhibition [7] 2.04%

CC(=O)c1sc(NC(=O)c2ccco2)nc1-c1ccccc1
inactive: growth inhibition [1] -6.58% | growth inhibition [2] 6.05% | viability increase [3] -1.39% | viability [4] 103% | viability [5] 87.7% | inhibition [6] 1.87% | RAM network inhibition [7] 1.69%

COc1ccc(C2c3c(oc4ccc(F)cc4c3=O)C(=O)N2CCN2CCOCC2)cc1OC (configuration not stated)
inactive: growth inhibition [1] -0.77% | growth inhibition [2] 4.3% | viability increase [3] -1.12% | viability [4] 107% | viability [5] 108% | inhibition [6] 0.315% | RAM network inhibition [7] 2.7%

Cc1ccc(CNC(=O)c2ccc(Br)o2)cc1
inactive: growth inhibition [1] -14.5% | growth inhibition [2] -1.29% | viability increase [3] -0.67% | viability [4] 96.9% | viability [5] 98.1% | inhibition [6] 0.885% | RAM network inhibition [7] 3.41%

CCCc1cc(C(=O)Nc2sc3c(c2C(=O)OCC)CCCC3)no1
inactive: growth inhibition [1] -19% | growth inhibition [2] -10.2% | viability increase [3] 1.82% | viability [4] 104% | viability [5] 99.5% | inhibition [6] 3.09% | RAM network inhibition [7] 3.28%

Cc1c(C(=O)NCC2CCCO2)oc2ccc(S(=O)(=O)N3CCCCC3)cc12 (configuration not stated)
inactive: growth inhibition [1] -15.5% | growth inhibition [2] -9.72% | viability increase [3] -0.95% | viability [4] 89.9% | viability [5] 92.1% | inhibition [6] 2.4% | RAM network inhibition [7] 1.2%

CCN(CC)c1ccc(NS(=O)(=O)c2ccc3c(c2)oc(=O)n3C)c(C)c1
inactive: growth inhibition [1] -8.04% | growth inhibition [2] -10.8% | viability increase [3] -2.73% | viability [4] 83.2% | viability [5] 72.6% | inhibition [6] 1.33% | RAM network inhibition [7] -0.57%

COc1cc2c(=O)n(Cc3ccccc3)c(=O)n(CC(=O)NCC3CCCO3)c2cc1OC (configuration not stated)
inactive: growth inhibition [1] -2.89% | growth inhibition [2] -0.925% | viability increase [3] -0.67% | viability [4] 97.9% | viability [5] 94.1% | inhibition [6] 2.3% | RAM network inhibition [7] 3.29%

COc1cc2c(cc1OC)C(C(=O)Nc1ccc3c(c1)OCCO3)C(c1cccnc1)N(C)C2=O (configuration not stated)
inactive: growth inhibition [1] -4.64% | growth inhibition [2] -22.9% | viability increase [3] -6.9% | viability [4] 85.6% | viability [5] 87.9% | inhibition [6] 1.38% | RAM network inhibition [7] -0.57%

CC(=O)NCCn1c(C)cc2ccccc21
inactive: growth inhibition [1] 2.67% | growth inhibition [2] -0.185% | viability increase [3] -0.52% | viability [4] 95.3% | viability [5] 105% | inhibition [6] 0.97% | RAM network inhibition [7] 0.86%

N#Cc1ccc(OCCN2C(=O)NC3(CCSC3)C2=O)cc1 (configuration not stated)
inactive: growth inhibition [1] -2.65% | growth inhibition [2] -19% | viability increase [3] -1.88% | viability [4] 101% | viability [5] 94.4% | inhibition [6] 0.975% | RAM network inhibition [7] 0.56%

CCOC(=O)c1nc2nc(C)cc(=O)n2[nH]1
inactive: growth inhibition [1] -14.5% | growth inhibition [2] -7.54% | viability increase [3] 0.46% | viability [4] 105% | viability [5] 97.7% | inhibition [6] 0.96% | RAM network inhibition [7] 4.54%
